From PubChem BioAssay AID743337 (The Scripps Research Institute Molecular Screening Center, 2014)
Calls of active or inactive are those of the source.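 Rule for the calls: active = IC50 of 10 µM or lower; inactive = IC50 above 10 µM.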

What follows are compounds tested against Disintegrin and metalloproteinase domain-containing protein 17 (Homo sapiens) (UniProt P78536) (assay: ADAM17 inhibitor potency, late-stage follow-up, ADAM17 exosite inhibitor project, biochemical, QFRET peptide cleavage, IC50 (AID 743337)). Settings: recombinant ADAM17, QFRET peptide cleavage, fluorescence 3 h.
Disintegrin and metalloproteinase domain-containing protein 17 (Homo sapiens), sequence (P78536 215-824 limits assumed): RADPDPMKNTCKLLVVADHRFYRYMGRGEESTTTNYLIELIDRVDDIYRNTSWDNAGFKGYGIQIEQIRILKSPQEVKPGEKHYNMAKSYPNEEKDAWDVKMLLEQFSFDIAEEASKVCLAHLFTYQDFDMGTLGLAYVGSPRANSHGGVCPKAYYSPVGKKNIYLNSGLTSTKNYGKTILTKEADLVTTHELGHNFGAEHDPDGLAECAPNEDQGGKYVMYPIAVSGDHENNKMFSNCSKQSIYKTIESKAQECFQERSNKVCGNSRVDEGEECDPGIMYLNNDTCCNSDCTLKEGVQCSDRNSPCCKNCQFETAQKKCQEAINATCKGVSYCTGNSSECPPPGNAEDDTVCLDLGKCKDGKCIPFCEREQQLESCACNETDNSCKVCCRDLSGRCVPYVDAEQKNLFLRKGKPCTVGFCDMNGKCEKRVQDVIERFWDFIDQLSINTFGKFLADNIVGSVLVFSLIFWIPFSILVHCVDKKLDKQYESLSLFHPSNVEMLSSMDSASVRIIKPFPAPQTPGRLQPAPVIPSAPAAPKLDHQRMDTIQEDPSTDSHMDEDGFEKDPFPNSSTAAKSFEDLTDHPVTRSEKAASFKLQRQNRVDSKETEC
Summary of the method: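 Material: ADAM17 metalloprotease enzyme, cell-free biochemical assay. Amount: ADAM17 enzyme added as 2X solution at 20 nM. Timing: 30 min preincubation plus 3 h reaction, 25 °C. Measure: IC50 from four-parameter sigmoidal dose-response fit. Measured by: fluorescence, ex 359 nm, em 460 nm. Buffer or medium: 50 mM HEPES buffer pH 7.5 with 0.01% Brij.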

SMILES	IC50
Cc1ccc(OCC(O)Cn2c3ccccc3c3ccccc32)cc1 (centres undefined)	> 69.5 µM (inactive)
O=C(Nc1ccc(OCC(F)(F)C(F)(F)F)c(C(F)(F)F)c1)c1ccc(F)cc1	> 69.5 µM (inactive)
O=S(=O)(NCC(Nc1ccc(Cl)cc1)c1ccccc1)c1ccc(Cl)cc1 (centres undefined)	> 69.5 µM (inactive)
COc1cccc(C(=O)NNC(=O)C(=O)Nc2ccc(C)c(Cl)c2)c1	> 69.5 µM (inactive)
C=C(C)COc1ccc(-c2[nH]ncc2Oc2cccc(OC)c2)c(O)c1	> 69.5 µM (inactive)
O=C(Nc1ccc(OCC(F)(F)C(F)(F)F)c(C(F)(F)F)c1)c1ccc(Br)cc1	> 69.5 µM (inactive)
O=C(CN(Cc1cccs1)S(=O)(=O)c1ccc(S(=O)(=O)NC2CCCCC2)cc1)Nc1ccccc1	> 69.5 µM (inactive)
CCOc1ccc(NC(=O)CC2SC(=O)N(c3ccccc3)C2=O)cc1 (centres undefined)	7.83 µM
C=C(C)COc1ccc(-c2[nH]ncc2Oc2ccc(OC)cc2)c(O)c1	> 69.5 µM (inactive)
C=C(C)COc1ccc(-c2n[nH]c(C)c2Oc2ccccc2OC)c(O)c1	> 69.5 µM (inactive)
CCCOC(=O)c1ccc(Oc2cn[nH]c2-c2ccc(OCC)cc2O)cc1	> 69.5 µM (inactive)
CCCCN(Cc1ccccc1)S(=O)(=O)c1cc(Br)cc2c1N(C(C)=O)C(C)C2 (centres undefined)	> 69.5 µM (inactive)
COc1ccc2nc(SCC(=O)Nc3ccc(S(=O)(=O)N4CCCC4)cc3)c(C#N)cc2c1	> 69.5 µM (inactive)

Continued, values first:

IC50	SMILES
inactive	Cc1ccc(CC2(c3ccccc3)NC(=O)NC2=O)cc1 (centres undefined)
> 69.5 µM (inactive)	O=S(=O)(NCC(Nc1ccc(Cl)cc1)c1ccccc1)c1ccccc1 (centres undefined)
3.76 µM	O=C1NC(=O)C(Cc2ccc(Cl)cc2)(c2ccccc2)N1 (centres undefined)
> 69.5 µM (inactive)	COc1ccc(-c2ccc(-c3noc(-c4cccc(OC)c4)n3)c(OC)n2)cc1
> 69.5 µM (inactive)	Cc1csc(-c2cnn(-c3ccccc3)c2NC(=O)c2ccc(C(F)(F)F)cc2)n1
> 69.5 µM (inactive)	COc1ccccc1NS(=O)(=O)c1cccc(NC(=O)Nc2ccc(Cl)cc2)c1
inactive	Oc1cc2c(cc1C(c1ccc(Cl)c(Cl)c1)N1CCCC1)OCO2 (centres undefined)
> 69.5 µM (inactive)	CS(=O)(=O)N(CC(=O)Nc1ccccc1Sc1ccccc1)c1cccc(Br)c1
> 69.5 µM (inactive)	Cc1ccc(S(=O)(=O)Nc2ccc(Cl)cc2)cc1NC(=O)c1cc2c(s1)CCCC2
> 69.5 µM (inactive)	O=C(Nc1ccc(OCC(F)(F)C(F)F)c(C(F)(F)F)c1)c1ccc(Cl)cc1
inactive	O=C(O)CCC(=O)c1c[nH]c2ccccc12
